Laboratory results from ChEMBL document CHEMBL5705905, “Pharmacological targeting of kinases MST1 and MST2 augments tissue repair and regeneration” (Sci Transl Med, 2016).
Activity calls are given as the source filed them. The rule behind the calls is not given here.

How the values were obtained:
[1] = biological target: Mitogen-activated protein kinase kinase kinase 6 (Homo sapiens) (UniProt O95382); assay: Inhibition of ASK2 (unknown origin) assessed as remaining activity at 1 uM by Kinome scan method relative to control
Sequence of Mitogen-activated protein kinase kinase kinase 6 (Homo sapiens) (O95382 whole entry): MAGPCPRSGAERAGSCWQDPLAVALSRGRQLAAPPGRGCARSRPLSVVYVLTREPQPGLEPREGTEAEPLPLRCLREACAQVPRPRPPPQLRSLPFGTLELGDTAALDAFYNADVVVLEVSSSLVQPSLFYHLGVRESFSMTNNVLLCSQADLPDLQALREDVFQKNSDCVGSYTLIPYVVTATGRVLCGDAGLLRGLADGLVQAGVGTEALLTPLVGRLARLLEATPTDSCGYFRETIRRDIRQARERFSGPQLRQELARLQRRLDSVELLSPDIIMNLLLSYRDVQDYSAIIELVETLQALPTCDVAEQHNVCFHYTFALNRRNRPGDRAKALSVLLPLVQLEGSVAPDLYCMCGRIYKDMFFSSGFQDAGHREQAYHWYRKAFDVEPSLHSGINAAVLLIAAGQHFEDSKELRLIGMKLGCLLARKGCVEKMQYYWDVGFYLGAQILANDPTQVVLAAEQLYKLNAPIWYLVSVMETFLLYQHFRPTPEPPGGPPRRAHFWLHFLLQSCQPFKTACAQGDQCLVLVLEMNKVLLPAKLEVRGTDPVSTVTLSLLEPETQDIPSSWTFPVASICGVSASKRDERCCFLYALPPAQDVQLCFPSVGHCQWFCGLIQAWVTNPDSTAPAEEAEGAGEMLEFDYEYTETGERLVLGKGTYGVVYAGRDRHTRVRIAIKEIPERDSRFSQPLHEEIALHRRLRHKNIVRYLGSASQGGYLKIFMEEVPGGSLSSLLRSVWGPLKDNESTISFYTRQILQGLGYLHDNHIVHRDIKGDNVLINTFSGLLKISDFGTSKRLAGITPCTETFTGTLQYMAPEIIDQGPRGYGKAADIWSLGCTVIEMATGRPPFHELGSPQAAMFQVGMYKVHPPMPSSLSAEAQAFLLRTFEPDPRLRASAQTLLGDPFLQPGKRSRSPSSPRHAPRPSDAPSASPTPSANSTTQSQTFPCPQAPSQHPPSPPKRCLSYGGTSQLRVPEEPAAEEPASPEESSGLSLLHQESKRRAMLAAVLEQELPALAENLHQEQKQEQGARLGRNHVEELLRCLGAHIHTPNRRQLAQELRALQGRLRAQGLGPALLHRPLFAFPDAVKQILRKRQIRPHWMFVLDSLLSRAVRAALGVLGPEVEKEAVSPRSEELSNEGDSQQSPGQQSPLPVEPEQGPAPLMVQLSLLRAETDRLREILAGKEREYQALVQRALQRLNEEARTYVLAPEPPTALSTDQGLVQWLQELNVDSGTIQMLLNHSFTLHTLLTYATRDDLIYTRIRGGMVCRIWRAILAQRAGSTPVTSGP
Summary of the method: (§1)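 Active-site-dependent competition-binding (KINOMEscan) panel of 468 kinases, test compound at 1 μM (from a 10 mM DMSO stock). Read-out is ctrl% = (test signal − positive control signal)/(negative control signal − positive control signal) × 100. DMSO is the negative control (100%) and a control compound is the positive control (0%). Lower ctrl% means tighter binding.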

[2] = biological target: Tyrosine-protein kinase Blk (Homo sapiens) (UniProt P51451); assay: Inhibition of BLK (unknown origin) assessed as remaining activity at 1 uM by Kinome scan method relative to control; summary of the method: as §1
[3] = biological target: Calcium/calmodulin-dependent protein kinase type 1B (Homo sapiens) (UniProt Q6P2M8); assay: Inhibition of CAMK1B (unknown origin) assessed as remaining activity at 1 uM by Kinome scan method relative to control; summary of the method: as §1
Sequence of Calcium/calmodulin-dependent protein kinase type 1B (Homo sapiens) (Q6P2M8 whole entry): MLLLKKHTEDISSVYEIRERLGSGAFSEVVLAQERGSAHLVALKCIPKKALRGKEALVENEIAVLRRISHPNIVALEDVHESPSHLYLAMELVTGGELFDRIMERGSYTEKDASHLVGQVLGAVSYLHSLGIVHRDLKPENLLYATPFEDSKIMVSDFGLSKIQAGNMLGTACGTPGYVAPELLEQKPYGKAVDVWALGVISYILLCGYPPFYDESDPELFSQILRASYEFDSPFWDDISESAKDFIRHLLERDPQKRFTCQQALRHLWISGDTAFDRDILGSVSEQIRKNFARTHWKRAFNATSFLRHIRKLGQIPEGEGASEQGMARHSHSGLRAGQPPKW

[4] = biological target: Cyclin-dependent kinase 19 (Homo sapiens) (UniProt Q9BWU1); assay: Inhibition of CDK11 (unknown origin) assessed as remaining activity at 1 uM by Kinome scan method relative to control
Summary of the method: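 KINOMEscan active-site-dependent competition-binding panel of 468 kinases, compound at 1 μM from a DMSO stock. Result reported as ctrl% = (test signal − positive control signal)/(negative control signal − positive control signal) × 100. The negative control is DMSO (100%) and the positive control is a control compound (0%). Lower ctrl% means tighter binding.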

[5] = biological target: Serine/threonine-protein kinase Chk2 (Homo sapiens) (UniProt O96017); assay: Inhibition of CHEK2 (unknown origin) assessed as remaining activity at 1 uM by Kinome scan method relative to control
Summary of the method: (§2)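 Active-site-dependent competition-binding profiling (KINOMEscan) at 1 μM against a 468-kinase panel; compound supplied from a 10 mM DMSO stock. Read-out is ctrl% = (test signal − positive control signal)/(negative control signal − positive control signal) × 100. DMSO is the negative control (100%) and a control compound the positive control (0%). Lower ctrl% means tighter binding.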

[6] = biological target: Macrophage colony-stimulating factor 1 receptor (Homo sapiens) (UniProt P07333); assay: Inhibition of CSF1R-autoinhibited (unknown origin) assessed as remaining activity at 1 uM by Kinome scan method relative to control; summary of the method: as §2
[7] = biological target: Tyrosine-protein kinase CSK (Homo sapiens) (UniProt P41240); assay: Inhibition of CSK (unknown origin) assessed as remaining activity at 1 uM by Kinome scan method relative to control; summary of the method: as §2
[8] = biological target: Casein kinase I isoform gamma-2 (Homo sapiens) (UniProt P78368); assay: Inhibition of CSNK1G2 (unknown origin) assessed as remaining activity at 1 uM by Kinome scan method relative to control; summary of the method: as §2
Sequence of Casein kinase I isoform gamma-2 (Homo sapiens) (P78368 whole entry, looked up, canonical isoform): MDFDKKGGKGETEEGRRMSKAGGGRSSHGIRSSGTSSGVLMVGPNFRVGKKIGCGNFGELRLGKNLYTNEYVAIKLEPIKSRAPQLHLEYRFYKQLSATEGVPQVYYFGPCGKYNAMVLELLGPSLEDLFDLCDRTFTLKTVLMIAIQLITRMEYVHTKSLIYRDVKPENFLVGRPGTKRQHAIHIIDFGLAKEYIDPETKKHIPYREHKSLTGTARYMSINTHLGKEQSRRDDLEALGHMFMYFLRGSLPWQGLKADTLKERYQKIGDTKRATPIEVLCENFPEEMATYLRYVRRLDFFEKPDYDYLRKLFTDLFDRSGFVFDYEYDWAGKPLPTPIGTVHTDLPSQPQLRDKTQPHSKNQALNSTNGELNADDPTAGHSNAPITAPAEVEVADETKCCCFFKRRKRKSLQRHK

[9] = test system: Receptor-type tyrosine-protein kinase FLT3 (Homo sapiens), P36888 [UNDEFINED MUTATION]; assay: Inhibition of FLT3 […]/F691L mutant (unknown origin) assessed as remaining activity at 1 uM by Kinome scan method relative to control
[10] = biological target: Rhodopsin kinase GRK7 (Homo sapiens) (UniProt Q8WTQ7); assay: Inhibition of GRK7 (unknown origin) assessed as remaining activity at 1 uM by Kinome scan method relative to control
[11] = biological target: Serine/threonine-protein kinase ICK (Homo sapiens) (UniProt Q9UPZ9); assay: Inhibition of ICK (unknown origin) assessed as remaining activity at 1 uM by Kinome scan method relative to control
[12] = biological target: Insulin receptor (Homo sapiens) (UniProt P06213); assay: Inhibition of INSR (unknown origin) assessed as remaining activity at 1 uM by Kinome scan method relative to control
Sequence of Insulin receptor (Homo sapiens) (P06213 28-758 limits assumed): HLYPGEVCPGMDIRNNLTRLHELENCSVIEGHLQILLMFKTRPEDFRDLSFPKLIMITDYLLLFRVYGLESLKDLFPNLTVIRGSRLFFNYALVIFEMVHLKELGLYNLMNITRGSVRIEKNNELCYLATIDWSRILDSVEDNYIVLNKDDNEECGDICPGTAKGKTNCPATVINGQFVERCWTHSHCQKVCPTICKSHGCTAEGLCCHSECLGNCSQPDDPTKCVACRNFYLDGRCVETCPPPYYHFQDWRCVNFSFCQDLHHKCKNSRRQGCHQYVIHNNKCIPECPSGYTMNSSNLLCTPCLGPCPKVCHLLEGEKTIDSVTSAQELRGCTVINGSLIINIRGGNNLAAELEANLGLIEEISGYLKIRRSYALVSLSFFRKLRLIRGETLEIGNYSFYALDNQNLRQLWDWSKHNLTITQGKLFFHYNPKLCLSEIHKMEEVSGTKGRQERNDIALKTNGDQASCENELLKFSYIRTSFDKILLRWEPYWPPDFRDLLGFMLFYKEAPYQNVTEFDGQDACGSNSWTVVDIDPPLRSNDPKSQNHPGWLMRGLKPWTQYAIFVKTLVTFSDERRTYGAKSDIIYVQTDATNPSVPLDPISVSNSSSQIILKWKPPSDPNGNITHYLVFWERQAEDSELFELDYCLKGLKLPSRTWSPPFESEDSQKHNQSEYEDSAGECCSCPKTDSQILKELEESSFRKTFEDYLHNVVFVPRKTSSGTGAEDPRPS
Sequence of Insulin receptor (Homo sapiens) (P06213 763-1382 limits assumed): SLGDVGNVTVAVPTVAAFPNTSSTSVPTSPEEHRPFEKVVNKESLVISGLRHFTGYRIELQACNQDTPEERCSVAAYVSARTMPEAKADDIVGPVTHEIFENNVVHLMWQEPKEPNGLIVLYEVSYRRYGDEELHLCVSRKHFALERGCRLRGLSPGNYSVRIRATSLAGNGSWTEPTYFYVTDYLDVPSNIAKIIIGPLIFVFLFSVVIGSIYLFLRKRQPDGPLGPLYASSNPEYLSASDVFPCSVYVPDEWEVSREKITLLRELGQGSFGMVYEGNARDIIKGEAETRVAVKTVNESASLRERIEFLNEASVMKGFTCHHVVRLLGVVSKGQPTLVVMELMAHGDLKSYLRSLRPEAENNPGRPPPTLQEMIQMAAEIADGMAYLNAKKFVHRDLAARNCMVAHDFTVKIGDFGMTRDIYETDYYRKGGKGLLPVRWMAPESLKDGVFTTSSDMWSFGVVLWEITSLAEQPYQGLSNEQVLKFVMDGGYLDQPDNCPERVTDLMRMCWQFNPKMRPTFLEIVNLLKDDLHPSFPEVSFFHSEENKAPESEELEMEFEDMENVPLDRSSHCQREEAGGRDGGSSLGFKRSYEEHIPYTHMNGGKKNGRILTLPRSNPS

[13] = biological target: Tyrosine-protein kinase JAK3 (Homo sapiens) (UniProt P52333); assay: Inhibition of JAK3 JH1 domain (unknown origin) assessed as remaining activity at 1 uM by Kinome scan method relative to control
[14] = biological target: Mitogen-activated protein kinase kinase kinase 4 (Homo sapiens) (UniProt Q9Y6R4); assay: Inhibition of MAP3K4 (unknown origin) assessed as remaining activity at 1 uM by Kinome scan method relative to control
[15] = biological target: Microtubule-associated serine/threonine-protein kinase 1 (Homo sapiens) (UniProt Q9Y2H9); assay: Inhibition of MAST1 (unknown origin) assessed as remaining activity at 1 uM by Kinome scan method relative to control
[16] = biological target: Muscle, skeletal receptor tyrosine-protein kinase (Homo sapiens) (UniProt O15146); assay: Inhibition of MUSK (unknown origin) assessed as remaining activity at 1 uM by Kinome scan method relative to control
[17] = biological target: Myosin light chain kinase 2, skeletal/cardiac muscle (Homo sapiens) (UniProt Q9H1R3); assay: Inhibition of MYLK2 (unknown origin) assessed as remaining activity at 1 uM by Kinome scan method relative to control
[18] = biological target: Membrane-associated tyrosine- and threonine-specific cdc2-inhibitory kinase (Homo sapiens) (UniProt Q99640); assay: Inhibition of PKMYT1 (unknown origin) assessed as remaining activity at 1 uM by Kinome scan method relative to control
[19] = biological target: cAMP-dependent protein kinase catalytic subunit PRKX (Homo sapiens) (UniProt P51817); assay: Inhibition of PRKX (unknown origin) assessed as remaining activity at 1 uM by Kinome scan method relative to control
Sequence of cAMP-dependent protein kinase catalytic subunit PRKX (Homo sapiens) (P51817 whole entry, the tested form may be a part): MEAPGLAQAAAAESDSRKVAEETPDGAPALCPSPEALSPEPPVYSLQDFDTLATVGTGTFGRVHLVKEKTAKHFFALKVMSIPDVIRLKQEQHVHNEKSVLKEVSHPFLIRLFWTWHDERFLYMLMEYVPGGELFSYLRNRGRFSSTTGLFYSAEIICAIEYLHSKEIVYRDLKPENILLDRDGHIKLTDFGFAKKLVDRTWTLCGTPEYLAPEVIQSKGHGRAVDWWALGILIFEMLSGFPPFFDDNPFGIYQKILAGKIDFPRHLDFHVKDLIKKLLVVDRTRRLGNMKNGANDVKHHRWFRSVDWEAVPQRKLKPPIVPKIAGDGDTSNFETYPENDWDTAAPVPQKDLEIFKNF

[20] = biological target: Ribosomal protein S6 kinase alpha-6 (Homo sapiens) (UniProt Q9UK32); assay: Inhibition of N-terminal kinase domain RSK4 (unknown origin) assessed as remaining activity at 1 uM by Kinome scan method relative to control
Sequence of Ribosomal protein S6 kinase alpha-6 (Homo sapiens) (Q9UK32 whole entry, the tested form may be a part): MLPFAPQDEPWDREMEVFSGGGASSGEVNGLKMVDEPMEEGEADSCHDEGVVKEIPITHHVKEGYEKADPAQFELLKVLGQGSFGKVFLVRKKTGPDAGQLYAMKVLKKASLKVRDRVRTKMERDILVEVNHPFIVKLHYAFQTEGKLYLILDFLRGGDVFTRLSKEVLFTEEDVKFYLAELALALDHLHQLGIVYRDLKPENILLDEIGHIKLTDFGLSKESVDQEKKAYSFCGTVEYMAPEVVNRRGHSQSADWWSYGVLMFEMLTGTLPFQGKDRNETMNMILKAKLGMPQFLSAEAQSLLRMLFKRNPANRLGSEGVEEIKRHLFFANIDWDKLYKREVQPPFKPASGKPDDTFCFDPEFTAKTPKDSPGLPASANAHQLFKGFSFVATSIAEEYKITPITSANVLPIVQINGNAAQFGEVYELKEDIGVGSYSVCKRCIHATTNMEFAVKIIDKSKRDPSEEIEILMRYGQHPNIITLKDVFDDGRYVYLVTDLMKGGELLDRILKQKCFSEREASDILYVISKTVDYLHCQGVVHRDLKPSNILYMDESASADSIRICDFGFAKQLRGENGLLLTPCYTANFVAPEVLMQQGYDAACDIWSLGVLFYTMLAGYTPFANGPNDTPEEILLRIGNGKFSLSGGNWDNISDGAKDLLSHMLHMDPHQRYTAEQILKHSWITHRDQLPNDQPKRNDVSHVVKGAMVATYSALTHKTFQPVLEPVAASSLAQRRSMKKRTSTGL

[21] = biological target: Ribosomal protein S6 kinase alpha-6 (Homo sapiens) (UniProt Q9UK32); assay: Inhibition of C-terminal kinase domain RSK4 (unknown origin) assessed as remaining activity at 1 uM by Kinome scan method relative to control; summary of the method: as §1
[22] = biological target: Mitogen-activated protein kinase kinase kinase 7 (Homo sapiens) (UniProt O43318); assay: Inhibition of TAK1 (unknown origin) assessed as remaining activity at 1 uM by Kinome scan method relative to control
[23] = biological target: Tyrosine-protein kinase TXK (Homo sapiens) (UniProt P42681); assay: Inhibition of TXK (unknown origin) assessed as remaining activity at 1 uM by Kinome scan method relative to control
Sequence of Tyrosine-protein kinase TXK (Homo sapiens) (P42681 whole entry): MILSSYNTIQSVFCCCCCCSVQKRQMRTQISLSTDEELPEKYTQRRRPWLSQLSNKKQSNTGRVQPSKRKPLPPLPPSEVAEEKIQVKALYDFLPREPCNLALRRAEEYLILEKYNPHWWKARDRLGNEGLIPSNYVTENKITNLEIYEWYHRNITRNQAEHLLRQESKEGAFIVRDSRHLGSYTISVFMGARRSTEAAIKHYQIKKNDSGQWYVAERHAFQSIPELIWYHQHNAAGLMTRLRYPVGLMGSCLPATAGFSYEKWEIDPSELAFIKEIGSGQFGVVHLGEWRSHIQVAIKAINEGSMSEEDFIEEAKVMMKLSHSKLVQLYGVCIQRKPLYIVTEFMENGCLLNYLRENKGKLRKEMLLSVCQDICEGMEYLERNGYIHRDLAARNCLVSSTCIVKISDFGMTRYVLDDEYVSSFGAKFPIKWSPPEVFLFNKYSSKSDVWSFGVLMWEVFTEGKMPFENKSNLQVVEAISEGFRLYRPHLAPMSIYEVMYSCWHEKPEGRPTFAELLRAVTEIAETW

[24] = Acute toxicity in wild-type mouse assessed as cell proliferation in kidney at 3 mg/kg,ip administrated daily for 7 days by Ki67 staining; assay type: organism-based; conditions: in vivo, 168 h, time 7 day
Summary of the method: (§3)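 Wild-type mice received vehicle or 3 mg/kg i.p. daily for 7 days. Ki67 staining of sections from various tissues with quantification of positive cells, n = 6; means ± SD, Student's t test. Daily weights, physical activity and serum chemistry were also monitored.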

[25] = Acute toxicity in wild-type mouse assessed as cell proliferation in colon at 3 mg/kg,ip administrated daily for 7 days by Ki67 staining; assay type: organism-based; conditions: in vivo, 168 h, time 7 day; summary of the method: as §3
Mus musculus [26] = assay: Protection against human hepatocyte transplanted FRG mouse assessed as Fah-deficient hepatocyte survival at 1 mg/kg, ip administrated once a daily for 28 days by H&E staining based immunohistochemical analysis; assay type: functional, organism-based; conditions: Liver, time 28.0 day
Mus musculus [27] = assay: Protection against CCl4-induced mouse assessed as low level in collagen deposition at 1 mg/kg, ip administration daily for 10 days by Sirius Red staining; assay type: functional, organism-based; conditions: Liver, time 10.0 day

With `CN1C(=O)c2sccc2N(C)c2nc(Nc3ccc(S(N)(=O)=O)cc3)ncc21` the Activity [1] was 84%, the Activity [2] was 96% and the Activity [3] was 84%. For the same compound, the Activity [4] was 95%, the Activity [5] was 100% and the Activity [6] was 87%. It also gave an Activity [7] of 100%, an Activity [8] of 100% and an Activity [9] of 26%. For the same compound, the Activity [10] was 74%, the Activity [11] was 62% and the Activity [12] was 98%. It also gave an Activity [13] of 73%, an Activity [14] of 91% and an Activity [15] of 80%. The Activity [16] was 100%, the Activity [17] was 92% and the Activity [18] was 100%. For the same compound, the Activity [19] was 100%, the Activity [20] was 66% and the Activity [21] was 93%. The Activity [22] was 71%, the Activity [23] was 90% and the Activity [24] was “Non-Toxic”. For the same compound, the Activity [25] was “Non-Toxic”, the Activity (Mus musculus [26]) was “inactive” and the Activity (Mus musculus [27]) was “Active”.
